Reference: ChEMBL document CHEMBL3351255, “Synthesis of dihydroresveratrol glycosides and evaluation of their activity against melanogenesis in B16F0 melanoma cells” (Eur J Med Chem, 2014)

Key:
[1] = Toxicity in mouse B16F10 cells assessed as cell viability at 25.5 uM incubated for 72 hrs by BCA protein assay; assay type: cell-based; conditions: read-out: Activity
[2] = system: B16-F10; experiment: Potency index, ratio of kojic acid to test compound for inhibition of melanogenesis in mouse B16F10 cells; assay type: functional
[3] = Toxicity in mouse B16F10 cells assessed as protein content at 25.5 uM incubated for 72 hrs by BCA protein assay; assay type: cell-based
In short: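 Treatment was the same as above: B16F0 cells in DMEM with 5% FBS plus sample in ethanol, with medium and sample renewed after 72 h and cells harvested by trypsin 72 h later. Total cellular protein in the pelleted cells was measured by bicinchoninic acid (BCA) assay and expressed as % of negative control.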

[4] = system: B16-F0; experiment: Effect on melanogenesis in mouse B16F0 cells assessed as melanin content at 1 mM incubated for 72 hrs; conditions: B16-F0, 72 h

Row | SMILES | viability at 72 h, 25.5 µM [1] [%] | Ratio [2] | Activity [3] [%] | melanin content at 1000 µM [4] [%]
1 | C=CC/C=C\C/C=C\CCCCCCCc1cc(O)cc(O)c1 | 102 | 40 | 98 | –
2 | O=c1cc(CO)occ1O [KOJIC ACID] | – | – | – | 79
